Test results reported in ChEMBL document CHEMBL1159095, “Synthesis and optimization of thiadiazole derivatives as a novel class of substrate competitive c-Jun N-terminal kinase inhibitors” (Bioorg Med Chem, 2010).
Activity calls are given as the source filed them. No cut-off for these calls is given here.

Columns and labels:
[1] = molecular target: T1, Mitogen-activated protein kinase 9 (Homo sapiens, UniProt P45984); experiment: Displacement of biotin-labeled pep-JIP1from JNK2 by DELFIA assay
Procedure, shortened: (§1)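 Added Eu-labelled anti-GST antibody (300 ng/ml; 1.9 nM), compound in DMSO and GST-JNK2 at 10 nM final. Incubated 1 hr at 0 °C, washed 5 times, enhancement solution added, fluorescence read after 10 min (ex 340, em 615 nm). Controls were unlabelled peptide and no-compound blanks.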
Target sequence in this assay (P45984 whole entry): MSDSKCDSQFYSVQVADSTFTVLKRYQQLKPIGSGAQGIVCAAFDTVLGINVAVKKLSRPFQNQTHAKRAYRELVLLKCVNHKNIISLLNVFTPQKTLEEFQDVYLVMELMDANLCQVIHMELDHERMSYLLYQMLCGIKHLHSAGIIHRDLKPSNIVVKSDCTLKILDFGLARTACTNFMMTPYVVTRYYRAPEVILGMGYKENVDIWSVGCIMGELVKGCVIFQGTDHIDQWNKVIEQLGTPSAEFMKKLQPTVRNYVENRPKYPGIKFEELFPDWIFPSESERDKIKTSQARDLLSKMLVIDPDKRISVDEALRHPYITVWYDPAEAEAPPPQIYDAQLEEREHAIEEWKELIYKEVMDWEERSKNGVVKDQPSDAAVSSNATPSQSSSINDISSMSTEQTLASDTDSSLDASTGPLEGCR

[2] = molecular target: T2, Mitogen-activated protein kinase 8 (Homo sapiens, UniProt P45983); experiment: Inhibition of JNK1 by TR-FRET assay
Procedure, shortened: (§2)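 LanthaScreen TR-FRET kinase assay. JNK1 at 35 ng/mL, ATF2 substrate at 400 nM and ATP at 0.2 μM in 50 mM HEPES pH 7.5, 10 mM MgCl2, 1 mM EGTA, 0.01% Brij-35, with compound. Reaction ran 1 hr at room temperature, then terbium-labelled antibody plus EDTA were added.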

[3] = Permeability assessed as drug flux at pH 7.4 by PAMPA assay; format: ADME
Procedure, shortened: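 PAMPA: filter impregnated with 1-20% phospholipid in organic solvent over an acceptor plate of aqueous buffer at pH 7.4. Donor added from a 20 μM stock (DMSO <2%). An equilibrium plate was prepared in parallel, and percent flux was calculated from acceptor versus equilibrium concentrations. Reference compounds included.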

[4] = molecular target: Mitogen-activated protein kinase 9 (Homo sapiens, UniProt P45984, C163S); experiment: Inhibition of JNK2 C163S mutant by isothermal calorimetry
Procedure, shortened: (§3)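 Isothermal titration calorimetry at 25 °C. C163S or wild-type JNK2 at 50 μM in 20 mM sodium phosphate pH 7.4 with 5% DMSO and 0.01% Triton X-100. Titrant at 750 μM in the same buffer.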

Lethal factor = molecular target: T3, Lethal factor (Bacillus anthracis, UniProt P15917); experiment: Inhibition of Bacillus anthracis anthrax lethal factor
T3 sequence (P15917 whole entry): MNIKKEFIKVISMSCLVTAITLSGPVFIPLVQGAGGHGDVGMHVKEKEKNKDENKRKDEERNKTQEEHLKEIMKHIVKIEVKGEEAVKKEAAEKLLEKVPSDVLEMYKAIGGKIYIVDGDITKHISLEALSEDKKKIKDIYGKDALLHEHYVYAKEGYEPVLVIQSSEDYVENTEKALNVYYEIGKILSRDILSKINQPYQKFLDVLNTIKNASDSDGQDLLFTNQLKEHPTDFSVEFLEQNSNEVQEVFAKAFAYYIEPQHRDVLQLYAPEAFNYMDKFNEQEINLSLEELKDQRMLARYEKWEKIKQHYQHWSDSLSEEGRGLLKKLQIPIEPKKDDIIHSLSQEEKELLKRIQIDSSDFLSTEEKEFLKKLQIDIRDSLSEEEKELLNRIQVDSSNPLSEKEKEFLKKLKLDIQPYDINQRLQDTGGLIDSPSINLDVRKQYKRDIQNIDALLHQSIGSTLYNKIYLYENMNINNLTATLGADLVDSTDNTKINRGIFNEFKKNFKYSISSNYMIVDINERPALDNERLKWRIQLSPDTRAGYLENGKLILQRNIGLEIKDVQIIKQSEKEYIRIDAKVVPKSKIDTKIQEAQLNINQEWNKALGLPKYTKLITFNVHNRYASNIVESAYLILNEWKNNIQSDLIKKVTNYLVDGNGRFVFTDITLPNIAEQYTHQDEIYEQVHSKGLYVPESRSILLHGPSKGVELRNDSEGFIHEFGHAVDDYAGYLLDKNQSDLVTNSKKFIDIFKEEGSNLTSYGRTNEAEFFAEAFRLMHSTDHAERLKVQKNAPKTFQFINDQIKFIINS

[5] = molecular target: RAC-alpha serine/threonine-protein kinase (Homo sapiens, UniProt P31749); experiment: Inhibition of AKT
[6] = Metabolic stability in rat plasma assessed as compound remaining after 60 mins by LC/MS-MS; format: ADME, cell-free; settings: read-out: Stability
Procedure, shortened: (§4)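 Compound at 1 μM (2.5% final DMSO) incubated in fresh rat plasma at 37 °C. Reactions stopped at 0, 30 and 60 min with two volumes of methanol containing internal standard, then precipitated, centrifuged and analysed by LC-MS. Percent parent remaining relative to 0 min calculated from peak-area ratios to internal standard. Run in duplicate with a plasma-labile positive control.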

[7] = Metabolic stability in rat plasma assessed as compound remaining after 30 mins by LC/MS-MS; format: ADME, cell-free; settings: read-out: Stability; procedure, shortened: as §4
Furin = Furin (Homo sapiens, UniProt P09958); experiment: Inhibition of FURIN
[8] = molecular target: Mitogen-activated protein kinase 14 (Homo sapiens, UniProt Q16539); experiment: Inhibition of p38alpha MAPK
[9] = Inhibition of JNK-mediated TNF-alpha-stimulated c-Jun phosphorylation by cell-based TR-FRET assay
Procedure, shortened: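 HeLa cells stably expressing GFP-c-Jun(1-79) plated at 10000/well in Opti-MEM with 1% charcoal/dextran-treated FBS, no phenol red, and left overnight. Pretreated 60 min with compound, then stimulated 30 min with TNF-alpha at 2 ng/ml. Lysed in buffer containing 2 nM terbium anti-phospho-c-Jun (Ser73) antibody and equilibrated 1 h at room temperature. TR-FRET ratio Em520/Em490 read with excitation at 340 nm.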

[10] = molecular target: T1, Mitogen-activated protein kinase 9; experiment: Inhibition of wild-type JNK2 by isothermal calorimetry; procedure, shortened: as §3
Target sequence in this assay (P45984 whole entry): as the sequence (P45984 whole entry) above

[11] = molecular target: T1, Mitogen-activated protein kinase 9; experiment: Displacement of biotin-labeled pep-JIP1from JNK2 at 50 uM by DELFIA assay; procedure, shortened: as §1
Target sequence in this assay (P45984 whole entry, looked up): as the sequence (P45984 whole entry) above

[12] = molecular target: T2, Mitogen-activated protein kinase 8; experiment: Inhibition of JNK1 up to 25 uM by TR-FRET assay
Procedure, shortened: as §2, with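 “added. After a further hour, the 520/495 nm emission ratio was read.” for “added.”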

Mitogen-activated protein kinase 9 (Homo sapiens, UniProt P45984, C163S), sequence (P45984 whole entry C163S): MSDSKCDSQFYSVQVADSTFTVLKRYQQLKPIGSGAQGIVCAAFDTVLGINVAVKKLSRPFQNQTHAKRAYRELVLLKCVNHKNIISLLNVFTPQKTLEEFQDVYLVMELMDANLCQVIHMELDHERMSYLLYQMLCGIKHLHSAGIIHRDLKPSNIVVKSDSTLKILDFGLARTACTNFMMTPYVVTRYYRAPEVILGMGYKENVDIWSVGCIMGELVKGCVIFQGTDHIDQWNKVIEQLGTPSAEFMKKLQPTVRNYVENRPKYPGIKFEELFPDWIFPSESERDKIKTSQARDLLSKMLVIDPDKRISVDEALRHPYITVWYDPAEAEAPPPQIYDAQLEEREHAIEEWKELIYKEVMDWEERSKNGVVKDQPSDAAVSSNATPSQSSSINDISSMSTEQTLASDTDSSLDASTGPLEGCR
T2 sequence (P45983 whole entry): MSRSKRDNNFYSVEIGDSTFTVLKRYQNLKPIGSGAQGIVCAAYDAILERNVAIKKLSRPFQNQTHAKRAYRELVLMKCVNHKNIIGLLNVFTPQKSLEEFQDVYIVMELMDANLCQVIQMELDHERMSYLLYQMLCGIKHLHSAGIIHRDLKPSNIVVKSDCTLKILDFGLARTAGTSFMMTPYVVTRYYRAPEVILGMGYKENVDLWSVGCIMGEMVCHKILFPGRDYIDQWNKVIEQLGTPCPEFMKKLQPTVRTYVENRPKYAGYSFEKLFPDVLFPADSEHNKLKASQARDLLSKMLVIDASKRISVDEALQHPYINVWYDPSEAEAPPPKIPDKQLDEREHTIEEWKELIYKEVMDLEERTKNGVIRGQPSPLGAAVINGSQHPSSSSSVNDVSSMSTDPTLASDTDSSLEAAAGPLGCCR
Furin, sequence (P09958 whole entry): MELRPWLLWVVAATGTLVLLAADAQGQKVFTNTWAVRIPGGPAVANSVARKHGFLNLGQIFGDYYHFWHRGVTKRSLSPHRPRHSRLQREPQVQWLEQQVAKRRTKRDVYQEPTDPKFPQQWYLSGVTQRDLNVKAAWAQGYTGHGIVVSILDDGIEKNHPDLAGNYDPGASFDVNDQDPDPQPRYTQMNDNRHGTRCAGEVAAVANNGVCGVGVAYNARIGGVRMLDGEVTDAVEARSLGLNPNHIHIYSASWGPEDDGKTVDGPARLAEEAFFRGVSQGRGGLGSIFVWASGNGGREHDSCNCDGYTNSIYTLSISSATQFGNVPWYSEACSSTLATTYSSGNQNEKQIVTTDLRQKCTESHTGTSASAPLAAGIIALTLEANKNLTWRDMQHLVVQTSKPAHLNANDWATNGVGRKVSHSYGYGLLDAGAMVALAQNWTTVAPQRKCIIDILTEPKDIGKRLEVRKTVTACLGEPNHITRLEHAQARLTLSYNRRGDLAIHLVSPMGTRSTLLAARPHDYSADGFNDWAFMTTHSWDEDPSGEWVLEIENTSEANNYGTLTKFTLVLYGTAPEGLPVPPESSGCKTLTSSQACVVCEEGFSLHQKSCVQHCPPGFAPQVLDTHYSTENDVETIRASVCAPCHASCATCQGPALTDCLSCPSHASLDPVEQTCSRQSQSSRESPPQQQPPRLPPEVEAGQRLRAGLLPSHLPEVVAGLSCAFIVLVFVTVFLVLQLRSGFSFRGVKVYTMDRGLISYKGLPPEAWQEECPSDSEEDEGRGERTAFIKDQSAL
RAC-alpha serine/threonine-protein kinase, sequence (P31749 whole entry): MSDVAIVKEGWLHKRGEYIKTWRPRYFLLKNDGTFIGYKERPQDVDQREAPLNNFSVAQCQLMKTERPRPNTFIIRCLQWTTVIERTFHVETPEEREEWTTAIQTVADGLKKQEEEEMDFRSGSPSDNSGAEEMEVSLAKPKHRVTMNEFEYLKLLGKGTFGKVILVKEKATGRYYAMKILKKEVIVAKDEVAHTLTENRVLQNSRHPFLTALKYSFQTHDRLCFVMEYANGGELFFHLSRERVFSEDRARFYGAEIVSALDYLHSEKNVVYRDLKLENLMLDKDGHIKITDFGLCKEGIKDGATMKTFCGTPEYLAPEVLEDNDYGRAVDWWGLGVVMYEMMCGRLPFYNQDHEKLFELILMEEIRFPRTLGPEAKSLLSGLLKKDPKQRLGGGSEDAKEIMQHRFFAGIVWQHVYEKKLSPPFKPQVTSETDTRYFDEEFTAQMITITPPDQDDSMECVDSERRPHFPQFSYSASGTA
Mitogen-activated protein kinase 14, sequence (Q16539 whole entry): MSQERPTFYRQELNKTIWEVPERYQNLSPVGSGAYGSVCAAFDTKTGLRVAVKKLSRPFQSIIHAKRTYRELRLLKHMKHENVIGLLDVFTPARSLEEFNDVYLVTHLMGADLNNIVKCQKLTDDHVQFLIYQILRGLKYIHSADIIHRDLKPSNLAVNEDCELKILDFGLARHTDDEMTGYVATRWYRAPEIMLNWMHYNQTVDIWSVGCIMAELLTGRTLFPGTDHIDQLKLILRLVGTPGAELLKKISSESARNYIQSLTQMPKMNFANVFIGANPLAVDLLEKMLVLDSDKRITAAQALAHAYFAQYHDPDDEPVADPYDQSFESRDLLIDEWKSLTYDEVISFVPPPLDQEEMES

Row | Structure (SMILES) | IC50 [1] [µM] | IC50 [2] [µM] | permeability [3] [%] | Kd [4] [µM] | IC50 (Lethal factor) [µM] | IC50 [5] [µM] | remaining at 1 h [6] [%] | remaining at 0.5 h [7] [%] | IC50 (Furin) [µM] | IC50 [8] [µM] | IC50 [9] [µM] | Kd [10] [µM] | inhibition [11] [%] | inhibition [12]
1 | CCNc1nnc(Sc2ncc([N+](=O)[O-])s2)s1 | 10 | 100 | – | – | – | – | – | – | – | – | – | – | – | –
2 | COc1ccc(CCNc2nnc(Sc3ncc([N+](=O)[O-])s3)s2)cc1OC | 0.1 | 5.7 | 76.3 | 1.9 | > 100 | > 100 | 68 | 6.05 | > 50 | > 100 | – | – | – | –
3 | CCC(C)Nc1nnc(Sc2ncc([N+](=O)[O-])s2)s1 (stereo not given) | 0.14 | 3 | 7.9 | – | > 100 | > 100 | – | 90 | > 50 | > 100 | 20 | – | – | –
4 | O=[N+]([O-])c1cnc(Sc2nnc(O)n2-c2ccc3c(c2)OCCO3)s1 | 0.5 | – | 5.5 | 51.1 | – | – | 0 | – | – | – | – | 8.1 | – | –
5 | COc1ccc(CNc2nnc(Sc3ncc([N+](=O)[O-])s3)s2)cc1 | 0.1 | 9.1 | – | – | – | – | – | – | – | – | 21 | – | – | –
6 | O=[N+]([O-])c1cnc(Sc2nnc(NCc3ccccc3)s2)s1 | – | – | – | – | – | – | – | – | – | – | – | – | 20 | inactive
7 | CC(C)(C)Nc1nnc(Sc2ncc([N+](=O)[O-])s2)s1 | – | – | – | – | – | – | – | – | – | – | – | – | 20 | inactive
8 | O=[N+]([O-])c1cnc(Sc2nnc(NCC3CCCO3)s2)s1 (stereo not given) | 0.47 | 10 | – | – | – | – | – | – | – | – | – | – | – | –
9 | CCCCNc1nnc(Sc2ncc([N+](=O)[O-])s2)s1 | – | – | – | – | – | – | – | – | – | – | – | – | 20 | inactive
10 | CCCNc1nnc(Sc2ncc([N+](=O)[O-])s2)s1 | 0.29 | 6.7 | 30 | 7.2 | > 100 | > 100 | 42 | 48.1 | > 50 | > 100 | – | 9.4 | – | –
11 | COCCNc1nnc(Sc2ncc([N+](=O)[O-])s2)s1 | 0.16 | 4.8 | 49.8 | 4.2 | > 100 | > 100 | 35 | 79.7 | > 50 | > 100 | 8 | 2.8 | – | –
